A1 apoptosis 2 – blocks A1, raising caspase activity; MEF A1-2A-BIM cells, caspase-Glo luminescence, 3 h; percent of clofoctol response, DMSO zero; caspase activation, % (test concentration not listed); 24,000 tested, under 10 active; in the data active means caspase activation above about 5.9%
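Evaluation: Caspase-3/7 activity from luminescence increase | Assay system: A1-2A-BIM mouse embryonic fibroblasts | Quantity: 2500 MEF cells/well | Medium: RPMI-1640 plus 10% FBS | Detection: Caspase-Glo 3/7 luminescence, 1 h at room temperature | Dosing: 50 nL compound per well, pinned | Timing: Cells settled overnight, compound exposure 3 h at 37 °C, 5% CO2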
INS-1E rescue – INS-1E beta cell protection from cytokine death. protection from cytokine-induced ATP loss, % at 10 µM. 0.1% of 20,000 active. INS-1E cytokine-induced death, ATP luminescence, 48 h; normalised: neutral wells 0, positive control 100;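 active means mean replicate protection from cytokine-induced ATP loss at least 50% and at least 75% of replicates each reaching 50%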
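Test system: INS-1E rat cells | Quantity: 8000 cells per well | Medium: Phenol-red-free RPMI with 5% fetal bovine serum | Reagent: Cytokine cocktail of IFN-γ, TNF-α and IL-1β | Doses: One compound concentration, pin transfer | Timing: 48 h co-treatment, 10 min post-lysis read | Technique: Luminescent ATP assay (CellTiter-Glo)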
T cruzi HTS – intracellular Trypanosoma cruzi inhibition; intracellular Trypanosoma cruzi in host cells, plate reader; AID 651903; activity score (inhibition), % at 5.01 µM; 4.9% of 22,000 active; in the data active means activity score above about 55%;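 further: parasites and compound incubated about four days before reading; 0% = median of neutral control wells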
An asterisk follows results filed as active; ? = inconclusive; nt = no result given. The entries come from a sample that favours hits as a whole.

SMILES | A1 apoptosis 2 | INS-1E rescue | T cruzi HTS
O=C(NO)c1cccc(C(=O)N/N=C/c2cc(Br)cs2)c1 | nt | 10 | -25
COc1ccc(S(=O)(=O)Nc2ccc3c(c2)CC(=O)N([C@@H](C)CO)C[C@@H](C)[C@@H](CN(C)Cc2ccc4c(c2)OCO4)O3)cc1 | 0 | -4 | 4
NC(=O)COc1ccc(/C=N/NC(=O)c2ccccn2)cc1 | -6 | -8 | -7
COc1ccc(CN(C)C[C@@H]2Oc3ccc(NS(=O)(=O)c4ccc(Cl)cc4)cc3CC(=O)N([C@@H](C)CO)C[C@H]2C)cc1 | -1 | nt | nt
O=C(O)CCCCCC(=O)N/N=C/c1cccs1 | nt | -12 | -9
C[C@H]1CN([C@@H](C)CO)C(=O)Cc2cc(NS(=O)(=O)c3ccc(Cl)cc3)ccc2O[C@@H]1CN(C)Cc1ccc(-c2ccccc2)cc1 | nt | 3 | 61*
C[C@@H]1CN([C@@H](C)CO)C(=O)Cc2cc(N(C)C)ccc2O[C@H]1CN(C)Cc1ccc(C(=O)Nc2ccccc2N)cc1 | 0 | nt | nt
O=C(CCCCC(=O)N/N=C/c1ccc(-c2cccc(Cl)c2)o1)NO | nt | 149* | 19
O=C(O)CCCCCC(=O)N/N=C/c1cccnc1 | nt | -7 | -25
O=C(CCCCCCC(=O)Nc1ccccc1O)N/N=C/c1cccc(B(O)O)c1 | 0 | -8 | -6
C=CCNC(=O)[C@H]1[C@@H]2C(=O)O[C@@H](c3ccccc3)[C@@H](c3ccccc3)N2[C@@H](c2ccc(O)cc2)[C@]12C(=O)N(C(=O)OCCOC)c1ccc(C#CC3=CCCCC3)cc12 | 1 | nt | nt
C[C@@H]1CCCCO[C@@H](CN(C)S(=O)(=O)c2ccc(Cl)cc2)[C@@H](C)CN([C@H](C)CO)C(=O)c2cc(NS(=O)(=O)c3ccc(Cl)cc3)ccc2O1 | -1 | -15 | 59*
NC(=O)[C@@H]1[C@H]2C(=O)O[C@H](c3ccccc3)[C@H](c3ccccc3)N2[C@H](c2ccccc2OCCO)[C@@]12C(=O)Nc1ccc(C#CC3=CCCCC3)cc12 | 2 | nt | nt
C[C@H]1CN([C@@H](C)CO)C(=O)Cc2cc(NC(=O)Nc3ccc(C(F)(F)F)cc3)ccc2O[C@H]1CN(C)Cc1ccccc1 | nt | -89 | 70*
CN(C)CCCOc1ccc(/C=N/NC(=O)c2ccccn2)cc1 | -5 | 5 | 21
O=C(CCCCCCC(=O)Nc1ccccc1O)N/N=C/c1cc(O)ccc1O | nt | 6 | 0
C[C@H](CO)N1C[C@H](C)[C@@H](CN(C)Cc2ccc3c(c2)OCO3)Oc2ccc(NC(=O)C3CCCCC3)cc2CC1=O | 0 | nt | nt
COc1ccc([Si](C)(C)[C@H]2[C@H](CCO)O[C@@]3(C(=O)N(Cc4ccccc4)c4ccc(NC(=O)[C@H](C)O)cc43)[C@@H]2C)cc1 | 0 | nt | nt
O=C(NO)c1cccc(C(=O)N/N=C/c2cc(Br)cc([N+](=O)[O-])c2O)c1 | 1 | -29 | 6
C[C@H]1CN([C@@H](C)CO)C(=O)Cc2cc(N(C)C)ccc2O[C@@H]1CN(C)Cc1ccc(C(=O)Nc2ccccc2N)cc1 | nt | 6 | 70*
C[C@@H]1CN([C@@H](C)CO)C(=O)c2cc(NC(=O)Nc3cccc4ccccc34)ccc2O[C@@H]1CN(C)Cc1ccc(Oc2ccccc2)cc1 | 0 | -57 | 57*
C[C@H]1CN([C@@H](C)CO)C(=O)c2cccc(NC(=O)c3cnccn3)c2O[C@@H]1CN(C)Cc1ccc(C(=O)Nc2ccccc2N)cc1 | 0 | -14 | ?
COc1ccc(S(=O)(=O)N(C)C[C@H]2Oc3c(NC(=O)c4nc5ccccc5s4)cccc3C(=O)N([C@@H](C)CO)C[C@H]2C)cc1 | nt | -19 | 30
C[C@H](CO)N1C[C@H](C)[C@H](CN(C)Cc2ccc(F)cc2)Oc2ncc(-c3cc4ccccc4o3)cc2C1=O | -1 | nt | 78*
C[C@@H]1CN([C@@H](C)CO)C(=O)Cc2cc(NC(=O)Nc3ccc4c(c3)OCO4)ccc2O[C@@H]1CN(C)Cc1ccc(Cl)c(Cl)c1 | nt | -40 | 47
C[C@@H]1CN([C@@H](C)CO)C(=O)Cc2cc(NC(=O)Nc3ccccc3)ccc2O[C@@H]1CN(C)Cc1ccc(Cl)c(Cl)c1 | nt | -50 | 68*
C[C@H](CO)N1C[C@H](C)[C@@H](CN(C)C(=O)Nc2cccc3ccccc23)Oc2c(NC(=O)Nc3ccc(C(F)(F)F)cc3)cccc2C1=O | nt | -8 | 61*
